Assay results as given in ChEMBL document CHEMBL1134337, “Behavioral approach to nondyskinetic dopamine antagonists: identification of seroquel” (J Med Chem, 2001).
One block for each molecule: values may come before it.

What was measured:
Mus musculus [1] = test: Antagonism of apomorphine induced climbing was determined in female swiss -Wbster mice after (ip) administration of 40 mg/kg; type: functional
How it was run: (§1)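 Female Swiss-Webster mice (about 20 g) were fasted about 24 h, then given test compound or vehicle ip or po (N = 20 per group). Vehicle was 0.5% w/w hydroxypropylmethylcellulose with 0.1% w/w Tween 80 in water. After 30 min, mice received apomorphine HCl 1.25 mg/kg sc. At 13 min, each mouse was watched for 1 min; score was mean of highest and lowest rung of 27. Groups were compared with vehicle by Student's t-test.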

Mus musculus [2] = test: Antagonism of apomorphine induced swimming was determined in female swiss -Wbster mice after (po) administration of 40 mg/kg; type: functional
Mus musculus [3] = test: Antagonism of apomorphine induced climbing was determined in female swiss -Wbster mice after (ip) administration of 20 mg/kg; type: functional; how it was run: as §1
[4] = Number of animals showing dyskinesias was determined in haloperidol sensitized 3 cebus monkeys after (po) administration of 20 mg/kg; type: functional
How it was run: (§2)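 Adult female and male Cebus monkeys sensitized with oral haloperidol 1 mg/kg once per week until dyskinetic reactions occurred. Test drug given orally (2 mL/kg) in 0.5% w/w hydroxypropylmethylcellulose with 0.1% w/w Tween 80 in distilled water, at least 2 weeks between treatments. Two observers watched continuously for 6-7 h, recording reaction type and severity every 30 min. Score is monkeys with dyskinesias/monkeys tested.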

[5] = biological target: D(2) dopamine receptor (Rattus norvegicus) (UniProt P61169); test: Binding affinity at dopamine receptor D2 from rat by spiropiperidone displacement.
How it was run: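 D2 receptor binding was read as % displacement of spiropiperidone, with test compound at 1000 nM unless stated otherwise. IC50 values used at least five concentrations per compound in triplicate. Each value is the mean of two replicate experiments differing by 5% or less.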

Mus musculus [6] = test: Antagonism of apomorphine induced swimming was determined in female swiss -Wbster mice after (po) administration of 20 mg/kg; type: functional
[7] = Number of animals showing dyskinesias was determined in haloperidol sensitized 2 cebus monkeys after (po) administration of 80 mg/kg; type: functional; how it was run: as §2
[8] = Number of animals showing dyskinesias was determined in haloperidol sensitized 2cebus monkeys after (po) administration of 20 mg/kg; type: functional; how it was run: as §2
Mus musculus [9] = test: Antagonism of apomorphine induced climbing was determined in female swiss -Wbster mice after (ip) administration of 80 mg/kg; type: functional; how it was run: as §1
[10] = Number of animals showing dyskinesias was determined in haloperidol sensitized 4 cebus monkeys after (po) administration of 40 mg/kg; type: functional; how it was run: as §2
[11] = Number of animals showing dyskinesias was determined in haloperidol sensitized 12 cebus monkeys after (po) administration of 20 mg/kg; type: functional
How it was run: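 Adult male and female Cebus monkeys were sensitized with haloperidol 1 mg/kg po weekly until dyskinesias appeared. Test drug was given po (2 mL/kg) in HPMC/Tween 80 vehicle, with at least 2 weeks between treatments. Two observers watched continuously for 6-7 h, recording reaction type and severity every 30 min. Result is number of monkeys showing dyskinesias over number tested.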

Mus musculus [12] = test: Antagonism of apomorphine induced swimming was determined in female swiss -Wbster mice after (ip) administration of 10 mg/kg; type: functional
Mus musculus [13] = test: Antagonism of apomorphine induced swimming was determined in female swiss -Wbster mice after (po) administration of 80 mg/kg; type: functional
Mus musculus [14] = test: Antagonism of apomorphine induced climbing was determined in female swiss -Wbster mice after (po) administration of 80 mg/kg; type: functional; how it was run: as §1
Mus musculus [15] = test: Antagonism of apomorphine induced swimming was determined in female swiss -Wbster mice after (ip) administration of 40 mg/kg; type: functional
Mus musculus [16] = test: Antagonism of apomorphine induced swimming was determined in female swiss -Wbster mice after (ip) administration of 80 mg/kg; type: functional
D(2) dopamine receptor = D(2) dopamine receptor (Rattus norvegicus, UniProt P61169); test: Inhibition of spiropiperidone binding at dopamine receptor D2 of rat.
Mus musculus [17] = test: Antagonism of apomorphine induced swimming was determined in female swiss -Wbster mice after (ip) administration of 20 mg/kg; type: functional
[18] = Number of animals showing dyskinesias was determined in haloperidol sensitized 2 cebus monkeys after (po) administration of 40 mg/kg; type: functional; how it was run: as §2
[19] = Number of animals showing dyskinesias was determined in haloperidol sensitized 5 cebus monkeys after (po) administration of 10 mg/kg; type: functional; how it was run: as §2
Mus musculus [20] = test: Antagonism of apomorphine induced climbing was determined in female swiss -Wbster mice after (ip) administration of 10 mg/kg; type: functional; how it was run: as §1
Mus musculus [21] = test: Antagonism of apomorphine induced climbing was determined in female swiss -Webster mice after (ip) administration of 10 mg/kg; type: functional; how it was run: as §1
Mus musculus [22] = test: Antagonism of apomorphine induced climbing was determined in female swiss -Webster mice after (ip) administration of 20 mg/kg; type: functional; how it was run: as §1
[23] = Number of animals showing dyskinesias was determined in haloperidol sensitized 3 cebus monkeys after (po) administration of 10 mg/kg; type: functional; how it was run: as §2
Mus musculus [24] = test: Antagonism of apomorphine induced climbing was determined in female swiss -Webster mice after (ip) administration of 40 mg/kg; type: functional; how it was run: as §1
Mus musculus [25] = test: Antagonism of apomorphine induced climbing was determined in female swiss -Webster mice after (p.o.) +SKF525A administration of 5 mg/kg; type: functional; conditions: route oral; how it was run: as §1
Mus musculus [26] = test: Antagonism of apomorphine induced climbing was determined in female swiss -Webster mice after (po) administration of 20 mg/kg; type: functional; how it was run: as §1
Mus musculus [27] = test: Antagonism of apomorphine induced climbing was determined in female swiss -Webster mice after (ip) administration of 2.5 mg/kg; type: functional; how it was run: as §1
Mus musculus [28] = test: Antagonism of apomorphine induced climbing was determined in female swiss -Webster mice after (p.o.) +SKF525A administration of 10 mg/kg; type: functional; conditions: route oral; how it was run: as §1
Mus musculus [29] = test: Antagonism of apomorphine induced climbing was determined in female swiss -Webster mice after (i.p.) +SKF525A administration of 5 mg/kg; type: functional; conditions: route intraperitoneal; how it was run: as §1
Mus musculus [30] = test: Antagonism of apomorphine induced climbing was determined in female swiss -Webster mice after (i.p.) +SKF525A administration of 10 mg/kg; type: functional; conditions: route intraperitoneal; how it was run: as §1
Mus musculus [31] = test: Antagonism of apomorphine induced climbing was determined in female swiss -Webster mice after (i.p.) +SKF525A administration of 20 mg/kg; type: functional; conditions: route intraperitoneal; how it was run: as §1
Mus musculus [32] = test: Antagonism of apomorphine induced climbing was determined in female swiss -Webster mice after (i.p.) +SKF525A administration of 2.5 mg/kg; type: functional; conditions: route intraperitoneal; how it was run: as §1
Mus musculus [33] = test: Antagonism of apomorphine induced climbing was determined in female swiss -Webster mice after (po) administration of 5 mg/kg; type: functional; how it was run: as §1
Mus musculus [34] = test: Antagonism of apomorphine induced climbing was determined in female swiss -Webster mice after (po) administration of 10 mg/kg; type: functional; how it was run: as §1
Mus musculus [35] = test: Antagonism of apomorphine induced climbing was determined in female swiss -Webster mice after (p.o.) +SKF525A administration of 20 mg/kg; type: functional; conditions: route oral; how it was run: as §1
Mus musculus [36] = test: Antagonism of apomorphine induced climbing was determined in female swiss -Webster mice after (ip) administration of 5 mg/kg; type: functional; how it was run: as §1
Mus musculus [37] = test: Antagonism of apomorphine induced swimming was determined in female swiss -Webster mice after (ip) administration of 40 mg/kg; type: functional
[38] = Number of animals showing dyskinesias was determined in haloperidol sensitized cebus monkey after (po) administration of 10 mg/kg; type: functional; how it was run: as §2
Mus musculus [39] = test: Antagonism of apomorphine induced swimming was determined in female swiss -Webster mice after (ip) administration of 2.5 mg/kg; type: functional
Mus musculus [40] = test: Antagonism of apomorphine induced swimming was determined in female swiss -Webster mice after (ip) administration of 5 mg/kg; type: functional
Mus musculus [41] = test: Antagonism of apomorphine induced swimming was determined in female swiss -Webster mice after (ip) administration of 20 mg/kg; type: functional
Mus musculus [42] = test: Antagonism of apomorphine induced swimming was determined in female swiss -Webster mice after (ip) administration of 10 mg/kg; type: functional
[43] = Number of animals showing dyskinesias was determined in haloperidol sensitized 6 cebus monkeys after (po) administration of 10 mg/kg; type: functional; conditions: dose 20 mg/kg; in the assay text read “20 mg/kg” for “10 mg/kg”; how it was run: as §2

Sequence of D(2) dopamine receptor (Rattus norvegicus) (P61169 whole entry): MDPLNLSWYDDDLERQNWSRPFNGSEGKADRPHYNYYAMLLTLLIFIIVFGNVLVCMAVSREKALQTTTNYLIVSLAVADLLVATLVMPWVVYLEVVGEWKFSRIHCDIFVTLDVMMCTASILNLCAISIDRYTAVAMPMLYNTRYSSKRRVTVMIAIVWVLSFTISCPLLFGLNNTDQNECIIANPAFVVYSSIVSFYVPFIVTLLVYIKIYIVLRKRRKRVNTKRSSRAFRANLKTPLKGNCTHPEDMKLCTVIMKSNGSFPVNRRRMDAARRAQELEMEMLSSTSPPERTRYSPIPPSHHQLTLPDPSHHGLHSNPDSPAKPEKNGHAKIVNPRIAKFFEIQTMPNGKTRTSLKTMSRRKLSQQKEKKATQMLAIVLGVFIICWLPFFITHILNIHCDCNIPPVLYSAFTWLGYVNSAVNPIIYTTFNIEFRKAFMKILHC
Sequence of D(2) dopamine receptor (P61169 whole entry): as above

SMILES: OCCOCCN1CCN(C2=Nc3cc(Cl)ccc3Oc3ccccc32)CC1
Activity (Mus musculus [1]): 0
Activity (Mus musculus [2]): 4
Activity (Mus musculus [3]): 17
No of monkeys [4]: 2
% displacement of spiropiperidone [5]: 54%
Activity (Mus musculus [6]): 2

SMILES: OCCOCCN1CCN(C2=Nc3ccc(F)cc3Sc3ccccc32)CC1
Activity (Mus musculus [1]): 8
No of monkeys [11]: 3
Activity (Mus musculus [12]): 1
Activity (Mus musculus [13]): 2
Activity (Mus musculus [14]): 23
Activity (Mus musculus [15]): 8
Activity (Mus musculus [3]): 9
Activity (Mus musculus [16]): 18
IC50 (D(2) dopamine receptor): 560 nM
Activity (Mus musculus [9]): 2
Activity (Mus musculus [17]): 1
No of monkeys [18]: 0
No of monkeys [19]: 1
Activity (Mus musculus [20]): 14

SMILES: OCCN1CCN(C2=Nc3ccccc3Sc3ccccc32)CC1
Activity (Mus musculus [12]): 3
Activity (Mus musculus [2]): 28
Activity (Mus musculus [21]): 24
Activity (Mus musculus [22]): 6
Activity (Mus musculus [6]): 18
No of monkeys [23]: 2
Activity (Mus musculus [24]): 1

SMILES: OCCOCCN1CCN(C2=Nc3ccc(O)cc3Sc3ccccc32)CC1
Activity (Mus musculus [1]): 0
Activity (Mus musculus [12]): 5
Activity (Mus musculus [15]): 31
Activity (Mus musculus [3]): 5
IC50 (D(2) dopamine receptor): 166 nM
No of monkeys [43]: 5
Activity (Mus musculus [17]): 17
Activity (Mus musculus [20]): 27

The next lines start with results.

% displacement of spiropiperidone [5]: 34%
SMILES: OCCOCCN1CCN(C2=Nc3cc(F)ccc3Sc3ccccc32)CC1
Activity (Mus musculus [1]): 14
No of monkeys [7]: 0
No of monkeys [8]: 0
Activity (Mus musculus [3]): 16
Activity (Mus musculus [9]): 6
No of monkeys [10]: 0

% displacement of spiropiperidone [5]: 35%
SMILES: CN1CCN(C2=Nc3ccccc3Sc3ccccc32)CC1
Activity (Mus musculus [25]): 23
Activity (Mus musculus [26]): 0
Activity (Mus musculus [27]): 21
Activity (Mus musculus [28]): 18
Activity (Mus musculus [21]): 3
Activity (Mus musculus [29]): 21
Activity (Mus musculus [30]): 18
Activity (Mus musculus [31]): 3
Activity (Mus musculus [22]): 0
Activity (Mus musculus [32]): 23
Activity (Mus musculus [33]): 21
Activity (Mus musculus [34]): 8
Activity (Mus musculus [35]): 9
Activity (Mus musculus [36]): 14

IC50 (D(2) dopamine receptor): 755 nM
SMILES: COC(CO)CN1CCN(C2=Nc3ccccc3Sc3ccccc32)CC1 (centres undefined)
Activity (Mus musculus [37]): 32
Activity (Mus musculus [27]): 21
No of monkeys [38]: 2
Activity (Mus musculus [21]): 8
Activity (Mus musculus [39]): 0
Activity (Mus musculus [40]): 2
Activity (Mus musculus [22]): 2
Activity (Mus musculus [24]): 1
Activity (Mus musculus [41]): 22
Activity (Mus musculus [36]): 19
Activity (Mus musculus [42]): 6
